# Screens deposited in PubChem BioAssay by several laboratories.
# In the library only some 1.5% were active in any assay of this set; here they are far more common.
# Tb MetRS inh – T. brucei MetRS inhibitors, primary screen, biochemical, luminescence; methionyl-tRNA synthetase (Trypanosoma brucei brucei); purified T. brucei MetRS, ATP depletion, Kinase-Glo luminescence; inhibition, % at 11.9 µM; 0.4% of 360,000 active; AID 624268, 2012;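 active = inhibition above a per-plate cutoff of the control wells' mean inhibition plus 3 SD, cut at about 5.5% in these data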
#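 Material – parasite MetRS enzyme · Medium – HEPES-MgCl2-KCl buffer plus DTT, spermine, BSA, pyrophosphatase · Reagent – ATP, methionine and E. coli bulk tRNA substrates · Times – 15 min enzyme-compound preincubation, 2 h reaction, 10 min detection, 25 °C · Measured by – luminescence of leftover ATP · Evaluation – percent inhibition relative to median high and low control wells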
# Rin1-Abl PPI inh – inhibitors of Rin1-Abl protein binding, primary screen, biochemical, TR-FRET; Tyrosine-protein kinase ABL1 (Homo sapiens) + Ras and Rab interactor 1 (Homo sapiens), …; inhibition, % at 7.35 µM; 0.4% of 360,000 active; AID 588664, 2011; in the data active = inhibition above about 5%, passing the limit was not always enough
# PKA-R2B act – activators of PKA-R2B holoenzyme, primary screen, biochemical, fluorescence polarization, Cy5-IP20, human; 0.079% of 340,000 active; activation, % at 11.4 µM; AID 504700, 2011; cAMP-dependent protein kinase catalytic subunit beta (Homo sapiens) + cAMP-dependent …; PKA-R2B holoenzyme dissociation; R2B truncated from residue 108, S112A mutant; 0% DMSO only, 100% 113 µM cGMP;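 active = activation above a cutoff set at the mean over all compounds plus 3 SD, cut at about 18% in these data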;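 also: higher means more holoenzyme dissociation and a rise in polarization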
# PKA-R1A act – activators of PKA-R1A holoenzyme, primary screen, biochemical, fluorescence polarization, Cy5-IP20, bovine R1A, mouse PKAc. activation, % at 11.4 µM. cAMP-dependent protein kinase type I-alpha regulatory subunit (Bos taurus) + …. PKA-R1A dissociation; scaled: DMSO 0%, 113 µM cGMP 100%. 0.083% of 340,000 active;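 active = percent activation above the mean of all tested compounds plus 3 SD, cut at about 19% in these data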;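 also: higher means more PKAc released from R1A so a rise in polarization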
# H9c2 protect – cardioprotection against H2O2-induced cell death, primary screen, uHTS, H9c2 cells, ATPLite luminescence | protection from H2O2 cell death, % at 20 µM | H9c2 cardiomyocytes, H2O2 injury protection, 2 h | 0.63% of 360,000 active | AID 588492, 2011;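 active = compounds giving at least 50% protection of heart cells from peroxide-induced death in the single-dose screen, raw or plate-pattern-corrected value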
# TbMetRS confirm – T. brucei MetRS inhibitors, confirmation, biochemical, luminescence; 93% of 1,400 active; T. brucei MetRS enzyme, luminescence (ATP depletion); shares compounds with Tb MetRS inh; inhibition, % at 11.9 µM; AID 624412, 2012; in the data active = inhibition above about 7%
# Jurkat tox – Jurkat T cell cytotoxicity, cytotoxicity control for T. brucei MetRS inhibitor project, luminescence, high throughput | shares compounds with Tb MetRS inh | Jurkat cells viability, ATP luminescence | inhibition, % at 8.3 µM | 12% of 1,400 active | AID 624413, 2012; in the data active = inhibition above about 15%
# Tb MetRS inh FP – T. brucei MetRS inhibitors, orthogonal assay for T. brucei MetRS inhibitor project, biochemical, fluorescence polarization; 44% of 1,400 active; shares compounds with Tb MetRS inh; purified T. brucei MetRS; inhibition, % at 11.9 µM; in the data active = inhibition above about 17%
# A number is an active result; n = inactive; x = no result shown; ! = not active in a repeat.
SMILES,Tb MetRS inh,Rin1-Abl PPI inh,PKA-R2B act,PKA-R1A act,H9c2 protect,TbMetRS confirm,Jurkat tox,Tb MetRS inh FP
Cc1ccc(NC(=O)c2ccc(-n3cncn3)c([N+](=O)[O-])c2)cc1,27,n,n,n,n,46,n,n
CCN(CC)S(=O)(=O)c1ccc(OC)c(NC(=O)c2ccc(-n3cncn3)c([N+](=O)[O-])c2)c1,37,n,n,n,n,81,n,50
O=C(NCCCn1ccnc1)c1ccc(Cl)c(Cl)c1,n,n,n,n,n,x,x,x
CCOc1ccc(C(=O)C(C)OC(=O)CN2C(=O)NC(C)(C)C2=O)cc1 (stereo unspecified),n,n,n,n,n,x,x,x
CCn1c(SCC(=O)NNC(=O)c2ccc(C)cc2)nnc1-c1ccncc1,n,n,n,n,n,x,x,x
O=C(O)CCCC(=O)OCCCCc1cccs1,n,n,n,n,n,x,x,x
CCOC(=O)C1=CCN(S(=O)(=O)c2ccccc2F)C1c1cccc(Cl)c1 (stereo unspecified),n,n,x,x,n,x,x,x
CCOc1ccccc1/C=C(\C#N)C(=O)NC1CC1,n,n,x,x,n,x,x,x
O=C(COC(=O)c1cc(Cl)nc(Cl)c1)NCc1ccc2c(c1)OCO2,n,n,n,n,n,x,x,x
CC(CCc1ccccc1)NC(=O)c1ccc(-n2cncn2)c([N+](=O)[O-])c1 (stereo unspecified),25.6,n,n,n,n,54.9,n,30.7
Cc1cc(NS(=O)(=O)c2ccc(Nc3nc(-c4ccc(O)cc4)cs3)cc2)no1,5.7,n,n,n,n,11,n,n
COc1ccc(N2CCN(C(=O)C3CCCN3S(=O)(=O)c3cccc4nsnc34)CC2)cc1 (stereo unspecified),n,n,n,n,n,x,x,x
COc1ccccc1N1C(=O)c2ccccc2NC1c1ccc(O)cc1 (stereo unspecified),6.8,n,n,n,n,n,n,n
CCOC(=O)c1c2c3c(cccc3[nH]c1=O)C(=O)c1ccccc1-2,n,n,n,n,n,x,x,x
COc1cc(C2C(C#N)=C(N)Oc3cc(C)n(CC4CCCO4)c(=O)c32)cc2c1OCO2 (stereo unspecified),78,n,n,n,n,n,n,n
O=C(c1noc2c1CCCC2)N1CCC(CO)(Cc2ccccc2Cl)CC1,n,n,n,n,n,x,x,x
O=C(NNC(=O)c1cc(-c2ccncc2)nc2ccccc12)Nc1ccc(F)cc1,20.4,n,n,n,n,39.3,n,18.9
CCOc1ccc(CSCCNC(=S)Nc2ccccc2)cc1,14,n,n,n,n,25,16,n
CCOc1cc(N2CCOCC2)c(OCC)cc1NC(=O)CN1C(=O)NC(C)(c2ccc(OC)cc2)C1=O (stereo unspecified),n,n,n,n,n,x,x,x
COc1ccc(Cc2nnc(NC(=O)CS(=O)(=O)c3ccccc3)s2)cc1OC,n,n,n,n,n,x,x,x
COc1cc(OC)cc(-c2sc3ccc(OC)cc3c2C#CCO)c1,n,n,n,n,n,x,x,x
Cc1ccc(NC(=O)CN(C)C(=O)c2ccc(Cl)c([N+](=O)[O-])c2)cc1,35.5,n,n,n,n,57.6,n,36.9
O=C(Nc1cccc(Cl)c1)c1ccc(-n2cncn2)c([N+](=O)[O-])c1,42,n,n,n,n,66,n,37
CN(CC(=O)Nc1ccc(Cl)cc1)C(=O)c1ccc(-n2cncn2)c([N+](=O)[O-])c1,70,n,n,n,n,100,n,85
Cc1csc(SCC(=O)Nc2ccc(S(=O)(=O)N3CCCC3)cc2)n1,n,n,n,n,n,x,x,x
